Results as given in ChEMBL document CHEMBL3351467, “Ligand-free Pd-catalyzed C-N cross-coupling/cyclization strategy: an unprecedented access to 1-thienyl pyrroloquinoxalines for the new approach towards apoptosis” (Eur J Med Chem, 2014).
One block for each molecule: values may come before it. Active and inactive are the calls of the source. The rule behind the calls is not given here.

What was measured:
[1] = biological target: 3',5'-cyclic-AMP phosphodiesterase 4B (Homo sapiens) (UniProt Q07343); experiment: Inhibition of recombinant His-tagged PDE4B1 (unknown origin) expressed in Sf9 cells at 30 uM pre-incubated for 15 mins before cAMP substrate addition by luminescence assay
3',5'-cyclic-AMP phosphodiesterase 4B (Homo sapiens), sequence (Q07343 whole entry): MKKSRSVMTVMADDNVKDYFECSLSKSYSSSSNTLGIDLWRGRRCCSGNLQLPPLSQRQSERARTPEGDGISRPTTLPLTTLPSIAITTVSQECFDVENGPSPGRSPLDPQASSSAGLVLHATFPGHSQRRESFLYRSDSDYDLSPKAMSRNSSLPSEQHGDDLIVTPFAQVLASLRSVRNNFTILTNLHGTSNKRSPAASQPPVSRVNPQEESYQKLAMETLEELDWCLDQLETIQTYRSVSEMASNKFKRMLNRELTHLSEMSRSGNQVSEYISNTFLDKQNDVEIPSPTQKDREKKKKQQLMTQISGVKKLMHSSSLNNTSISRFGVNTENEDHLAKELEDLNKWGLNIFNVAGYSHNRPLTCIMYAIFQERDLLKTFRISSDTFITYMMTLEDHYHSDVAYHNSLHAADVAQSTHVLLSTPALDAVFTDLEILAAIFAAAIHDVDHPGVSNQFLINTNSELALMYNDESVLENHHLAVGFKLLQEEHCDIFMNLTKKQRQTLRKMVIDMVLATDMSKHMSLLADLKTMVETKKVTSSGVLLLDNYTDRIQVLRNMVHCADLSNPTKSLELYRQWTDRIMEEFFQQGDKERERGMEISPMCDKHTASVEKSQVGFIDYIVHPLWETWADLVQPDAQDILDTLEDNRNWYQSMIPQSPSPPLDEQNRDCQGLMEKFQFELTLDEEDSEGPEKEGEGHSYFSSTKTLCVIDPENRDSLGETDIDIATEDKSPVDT
How it was run: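 PDE4B1 purified in house (10 ng) pre-incubated 15 min with compound or DMSO vehicle. cAMP substrate ([…]) added for 1 h, then reaction stopped and detection reagent applied 10 min in the dark. Luminescence (RLU) read. % inhibition = (RLU vehicle − RLU inhibitor)/RLU vehicle × 100.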

Danio rerio [2] = organism: Danio rerio; experiment: Induction of apoptosis in Zebrafish embryo at 1 to 10 uM incubated for 24 to 48 hrs by acridine orange based fluorescence microscopy; format: functional, organism-based
How it was run: (§1)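 Embryos dechorionated by hand at 24 hpf, 6 per well in two sets, in 0.1% DMSO. Compound added from serially diluted working stocks, kept at 28 °C for 24 h and 48 h. Washed three times in E3, stained 30 min with acridine orange ([…]) in E3, rinsed twice, then examined for apoptosis.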

Danio rerio [3] = organism: Danio rerio; experiment: Teratogenicity in Zebrafish embryo assessed as induction of morphological deformities at lower jaw at 1 uM incubated at 28.5 degC until 5 days post fertilization; format: organism-based; details: in vivo, 120 h
How it was run: (§2)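 Embryos at 1 dpf dechorionated with 0.5 mg/ml pronase E and washed in E3. Exposed 6 per well to compound serially diluted in E3 with a final 0.1% DMSO, at 28.5 °C until 5 dpf. Embryos then washed, anaesthetised with 0.008% tricaine and scored blind for body shape, somites, notochord, tail, intestine, fins, brain, jaws, heart, liver and swim bladder. Phenobarbital (3 mM) served as positive control.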

Danio rerio [4] = organism: Danio rerio; experiment: Hepatotoxicity in Zebrafish embryo at 1 to 3 uM incubated at 28 degC until 7 days post fertilization; format: organism-based; details: in vivo, 168 h
How it was run: (§3)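 Larvae at 4 dpf exposed in 24-well plates, 6 per well in 0.1% DMSO, to final 1, 3, 10 and 30 concentrations, incubated at 28 °C until 7 dpf. Washed in E3 and anaesthetised with tricaine. Images scored for liver size, liver degeneration and yolk sac retention as percentages. Amiodarone served as positive control.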

Danio rerio [5] = organism: Danio rerio; experiment: Hepatotoxicity in Zebrafish embryo at 10 to 30 uM incubated at 28 degC until 7 days post fertilization; format: organism-based; details: in vivo, 168 h; how it was run: as §3
Danio rerio [6] = organism: Danio rerio; experiment: Toxicity in Zebrafish embryo at 1 to 30 uM; format: organism-based; details: in vivo; how it was run: as §2
Danio rerio [7] = organism: Danio rerio; experiment: Toxicity in Zebrafish embryo assessed as induction of changes in body shape at 1 uM; format: organism-based; details: in vivo; how it was run: as §2
Danio rerio [8] = organism: Danio rerio; experiment: Toxicity in Zebrafish embryo assessed as induction of changes in somites at 1 uM; format: organism-based; details: in vivo; how it was run: as §2
Danio rerio [9] = organism: Danio rerio; experiment: Toxicity in Zebrafish embryo assessed as induction of changes in notochords at 1 uM; format: organism-based, Notochord; details: in vivo; how it was run: as §2
Danio rerio [10] = organism: Danio rerio; experiment: Toxicity in Zebrafish embryo assessed as induction of changes in tail region at 1 uM; format: organism-based; details: in vivo; how it was run: as §2
Danio rerio [11] = organism: Danio rerio; experiment: Toxicity in Zebrafish embryo assessed as induction of changes in fins region at 1 uM; format: organism-based; details: in vivo; how it was run: as §2
Danio rerio [12] = organism: Danio rerio; experiment: Toxicity in Zebrafish embryo assessed as induction of changes in brain region at 1 uM; format: organism-based; details: in vivo; how it was run: as §2
Danio rerio [13] = organism: Danio rerio; experiment: Toxicity in Zebrafish embryo assessed as induction of changes in upper jaw region at 1 uM; format: organism-based; details: in vivo; how it was run: as §2
Danio rerio [14] = organism: Danio rerio; experiment: Toxicity in Zebrafish embryo assessed as induction of changes in heart region at 1 uM; format: organism-based; details: in vivo; how it was run: as §2
Danio rerio [15] = organism: Danio rerio; experiment: Toxicity in Zebrafish embryo assessed as induction of changes in intestine region at 1 uM; format: organism-based; details: in vivo; how it was run: as §2
Danio rerio [16] = organism: Danio rerio; experiment: Toxicity in Zebrafish embryo assessed as induction of changes in lower jaw region at 1 uM; format: organism-based; details: in vivo; how it was run: as §2
Danio rerio [17] = organism: Danio rerio; experiment: Toxicity in Zebrafish embryo assessed as induction of changes in liver region at 1 uM; format: organism-based; details: in vivo; how it was run: as §2
Danio rerio [18] = organism: Danio rerio; experiment: Toxicity in Zebrafish embryo assessed as induction of changes in swim bladder region at 1 uM; format: organism-based; details: in vivo; how it was run: as §2
Danio rerio [19] = organism: Danio rerio; experiment: Induction of apoptosis in Zebrafish embryo incubated for 24 to 48 hrs by acridine orange based fluorescence microscopy; format: functional, organism-based; how it was run: as §1
Danio rerio [20] = organism: Danio rerio; experiment: Hepatotoxicity in Zebrafish embryo at 28 degC until 7 days post fertilization; format: organism-based; details: in vivo, 168 h; how it was run: as §3
Danio rerio [21] = organism: Danio rerio; experiment: Teratogenicity in Zebrafish embryo incubated at 28.5 degC until 5 days post fertilization; format: ADME, organism-based; details: in vivo, 120 h; how it was run: as §2
[22] = Therapeutic index, ratio of NOAEL in Zebrafish embryos to apoptotic EC50 in Zebrafish embryos; format: organism-based, Danio rerio; details: read-out: TI
Danio rerio [23] = organism: Danio rerio; experiment: Induction of apoptosis in Zebrafish embryo at 3 to 30 uM incubated for 24 to 48 hrs by acridine orange based fluorescence microscopy; format: functional, organism-based; how it was run: as §1
Danio rerio [24] = organism: Danio rerio; experiment: Induction of apoptosis in Zebrafish embryo at 1 uM incubated for 24 to 48 hrs by acridine orange based fluorescence microscopy; format: functional, organism-based; how it was run: as §1
Danio rerio [25] = organism: Danio rerio; experiment: Teratogenicity in Zebrafish embryo at 1 to 30 uM incubated at 28.5 degC until 5 days post fertilization; format: ADME, organism-based; details: in vivo, 120 h; how it was run: as §2
Danio rerio [26] = organism: Danio rerio; experiment: Hepatotoxicity in Zebrafish embryo at 1 to 10 uM incubated at 28 degC until 7 days post fertilization; format: organism-based; details: in vivo, 168 h; how it was run: as §3
Danio rerio [27] = organism: Danio rerio; experiment: Hepatotoxicity in Zebrafish embryo at 30 uM incubated at 28 degC until 7 days post fertilization; format: organism-based; details: in vivo, 168 h; how it was run: as §3

inhibition [1]: 85%
SMILES: CCOC(=O)c1ccsc1-n1c(-c2ccccc2)cc2nc3ccccc3nc21
Activity (Danio rerio [2]): Active
Activity (Danio rerio [3]): Non-toxic
Activity (Danio rerio [4]): Non-toxic
Activity (Danio rerio [5]): Toxic
MTC (Danio rerio [6]): 1 µM
NOAEL (Danio rerio [6]): < 1 µM
Activity (Danio rerio [7]): Non-toxic
Activity (Danio rerio [8]): Toxic
Activity (Danio rerio [9]): Non-toxic
Activity (Danio rerio [10]): Non-toxic
Activity (Danio rerio [11]): Non-toxic
Activity (Danio rerio [12]): Toxic
Activity (Danio rerio [13]): Toxic
Activity (Danio rerio [14]): Non-toxic
Activity (Danio rerio [15]): Toxic
Activity (Danio rerio [16]): Toxic
Activity (Danio rerio [17]): Toxic
Activity (Danio rerio [18]): Toxic
EC50 (Danio rerio [19]): 3220 nM
NOAEL (Danio rerio [20]): 3 µM
NOAEL (Danio rerio [21]): 1 µM
selectivity ratio [22]: 0.31

inhibition [1]: 78%
SMILES: CCOC(=O)c1c(-c2ccccc2)csc1-n1c(-c2ccc(C)cc2)cc2nc3ccccc3nc21
Activity (Danio rerio [23]): Active
Activity (Danio rerio [24]): inactive
Activity (Danio rerio [25]): Non-toxic
Activity (Danio rerio [26]): Non-toxic
Activity (Danio rerio [27]): Toxic
MTC (Danio rerio [6]): 1 µM
NOAEL (Danio rerio [6]): 3 µM
Activity (Danio rerio [7]): Non-toxic
Activity (Danio rerio [8]): Non-toxic
Activity (Danio rerio [9]): Non-toxic
Activity (Danio rerio [10]): Non-toxic
Activity (Danio rerio [11]): Non-toxic
Activity (Danio rerio [12]): Non-toxic
Activity (Danio rerio [13]): Non-toxic
Activity (Danio rerio [14]): Non-toxic
Activity (Danio rerio [15]): Non-toxic
Activity (Danio rerio [16]): Toxic
Activity (Danio rerio [17]): Non-toxic
Activity (Danio rerio [18]): Non-toxic
EC50 (Danio rerio [19]): 1830 nM
NOAEL (Danio rerio [20]): 10 µM
NOAEL (Danio rerio [21]): 3 µM
selectivity ratio [22]: 1.64
